A selection: hits, their analogues and other compounds. The true share with any hit is near 1.8%.
Rev-RRE block: HIV-1 Rev-RRE binding inhibitors, primary screen, biochemical, FRET, protein-RNA interaction; P05866; inhibition, % at 8 µM; actives 0.79% (n = 97,000); Rev peptide-RRE RNA binding;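 active = inhibition above the screen-wide mean plus 3 SD, cut at about 35% in these data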;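 note: 0% = median DMSO wells and 100% = median Neomycin B control wells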
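Assay system: Labelled RRE RNA duplex and labelled Rev peptide | Times: 5 min preincubation and 15 min binding, 25 °C | Detection: FRET, ex 480 nm, em 540 and 671 nm | Evaluation: % inhibition of FRET ratio versus controls | Benchmarks: DMSO wells as 0% and neomycin B wells as 100% inhibition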
PTPN22 act: LYP phosphatase activators, primary screen, biochemical, DiFMUP fluorescence, 2 µM. Tyrosine-protein phosphatase non-receptor type 22 (Homo sapiens), Q9Y2R2. recombinant LYP; 0 = plate median, 100 = signal doubled. activation, % at 2 µM. actives 0.11% (n = 96,000). AID 697, 2007;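 active = activation at 2 µM above a set limit, the mean plus 5 SD, cut at about 37% in these data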
LYP inh 2: PTPN22 phosphatase inhibitors, primary screen, biochemical, DiFMUP fluorescence, 2 µM | Tyrosine-protein phosphatase non-receptor type 22 (Homo sapiens), Q9Y2R2 | recombinant LYP catalytic domain | inhibition, % at 2 µM | actives 0.21% (n = 96,000) | AID 640, 2007;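 active = inhibition at 2 µM at or above a set limit, the screen mean plus 3 SD, cut at about 24% in these data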;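 note: 0% = DMSO with enzyme and 100% = enzyme fully blocked by orthovanadate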
EphB4 antag: EphB4-ephrin-B2 interaction antagonists, primary screen, biochemical, TNYL-RAW peptide probe, fluorescence polarization | inhibition, % at 7 µM | AID 720, 2007 | actives 0.15% (n = 97,000) | EphB4 LBD / TNYL-RAW-Alexa532 peptide;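 active = inhibition above the screen-wide mean inhibition plus 3 SD, cut at about 15% in these data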;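 note: 0% = DMSO wells and 100% = excess unlabeled TNYL-RAW peptide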
PLK1 inh: human PLK1 kinase inhibitors, primary screen, biochemical, TR-FRET. Serine/threonine-protein kinase PLK1 (Homo sapiens), P53350. recombinant PLK1 kinase, TR-FRET peptide phosphorylation. inhibition, % at 10 µM. actives 0.53% (n = 97,000). AID 619, 2007;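 active = inhibition of 50% or more in the single-concentration screen; inactive = inhibition below 50%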;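 note: 0% = DMSO max control and 100% = H-89 dihydrochloride min control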
Target sequence (P53350 whole entry, looked up): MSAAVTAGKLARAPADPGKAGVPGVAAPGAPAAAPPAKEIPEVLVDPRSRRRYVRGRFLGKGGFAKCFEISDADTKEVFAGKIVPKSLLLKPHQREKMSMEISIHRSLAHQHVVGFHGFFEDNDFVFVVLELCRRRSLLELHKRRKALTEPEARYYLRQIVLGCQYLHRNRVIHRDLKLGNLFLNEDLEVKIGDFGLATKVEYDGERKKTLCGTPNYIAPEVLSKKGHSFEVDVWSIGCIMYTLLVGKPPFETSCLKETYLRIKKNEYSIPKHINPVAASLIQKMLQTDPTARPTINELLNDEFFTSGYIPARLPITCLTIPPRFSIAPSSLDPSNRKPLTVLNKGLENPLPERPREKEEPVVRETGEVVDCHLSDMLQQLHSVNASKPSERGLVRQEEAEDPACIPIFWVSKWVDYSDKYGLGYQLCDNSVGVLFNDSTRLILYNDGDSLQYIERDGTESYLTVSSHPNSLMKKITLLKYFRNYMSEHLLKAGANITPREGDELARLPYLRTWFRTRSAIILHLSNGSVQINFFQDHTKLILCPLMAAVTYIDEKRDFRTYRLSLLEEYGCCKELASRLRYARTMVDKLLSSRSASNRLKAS
PLK1 PBD inh: Plk1 polo box domain binding inhibitors, primary screen, biochemical, fluorescence polarization; Serine/threonine-protein kinase PLK1 (Homo sapiens), P53350; actives 0.13% (n = 97,000); Plk1 PBD phosphopeptide binding; inhibition, %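 (tested at about 20 µM)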; AID 693, 2007; in the data active = inhibition above about 34%, passing the limit was not always enough
* hit, by the source's call; . = no result shown; [ ] = another dose, or the depositor's remark.

SMILES	Rev-RRE block	PTPN22 act	LYP inh 2	EphB4 antag	PLK1 inh	PLK1 PBD inh
CCOC(=O)C(C)Sc1nnc(-c2c[nH]c3ccccc23)n1C (stereo not drawn)	1	3	-6	-13	-6	-12
O=c1c2c(nc3cc(-c4ccc(F)cc4)[nH]n13)CCCC2	3	2	-4	-2	1	5
COC(=O)c1c(C)c2c(C)cc3ccccn3c-2c1C(=O)OC	46*	1	-4	6	-10	-13
CC(C)CCOC(=O)C1C(c2ccccc2)C(C(=O)O)C1c1ccccc1 (stereo not drawn)	6	-1	2	4	-6	26
Cc1cc(C)cc(OCC(O)CN2CCC(CN3C(=O)c4cccc5cccc(c45)C3=O)CC2)c1 (stereo not drawn)	.	.	.	.	-7	.
COCCCN1C(=O)C(O)=C(C(=O)c2ccco2)C1c1ccc(Br)cc1 (stereo not drawn)	4	-16	17	6	-12	-1
O=C(O)CCC(=O)c1ccc2c(c1)OCCO2	6	.	.	-1	66*	-33
O=C(Nc1nc(-c2ccccn2)cs1)c1ncc(Cl)c(Cl)c1Cl	7	-26	27*	2	-4	-36
COc1ccc(/C=C/c2ccncc2)cc1	1	-4	6	3	2	14
N#C/C(=C\c1cc(Cl)ccc1O)C(=O)NC1CCCCC1	3	20	-24	-4	4	-14
COc1cc(C)c(CNc2ccc(OC)c(OC)c2)cc1C	40*	7	-8	-2	-9	13
Cc1cccc(NC(=O)CSc2ncnc3nc[nH]c23)c1	3	14	-11	-7	55*	21
COc1ccc(N=NC2=C(O)CC(C)(C)CC2=O)c(OC)c1	59*	-4	3	2	-28	-45
CN(C)c1ccc(/C=N/N=C2/NC(=O)/C(=C/c3ccc([N+](=O)[O-])cc3)S2)cc1	35	-23	25*	0	-9	-14
Cc1c(-n2cc(C(=O)c3cc(Cl)ccc3O)cc(C#N)c2=O)c(=O)n(-c2ccccc2)n1C	83*[fluorescence artefact?]	15	-12	11	-7	-107
CCOC(=O)C1CCC2(CC1)C(C#N)=C(N)Oc1n[nH]c(C)c12 (stereo not drawn)	-2	7	-6	2	70*	-14
O=c1[nH]n(-c2cccc3cccnc23)c(=O)c2ccccc12	4	2	-3	4	-1	10
Cc1nnc(N2C(=O)C(O)=C(C(=O)c3ccco3)C2c2ccc(F)cc2)s1 (stereo not drawn)	52*	-2	0	-1	-2	-12
COC(=O)/C(=C(/F)SCC(C)=O)C(F)(F)F	8	-2	5	-4	-9	-29
Cc1cc(C(=O)COc2ccc(-c3nnco3)cc2)c(C)n1Cc1ccccc1	-2	-5	4	-11	-9	10
CCOC(=O)N1CCN(C2=Nc3cccc4cccc2c34)CC1	34	-4	1	5	-3	-18
CN(C)/N=C/C=C1\CC/C(=C\c2ccc(Br)cc2)C1=O	72*	-3	-1	-8	-14	-20
Cn1c(=O)cc(SCC(=O)NCCN2CCN(c3ccccc3F)CC2)c2cc(Cl)ccc21	6	-33	33*	5	-5	-27
COc1cc2cc3c(N)c(C(=O)NCc4ccco4)sc3nc2cc1OC	34	7	-10	-9	-3	7
CC1=NN(C(=O)c2cccc(Cn3nc(C)c([N+](=O)[O-])c3C)c2)C(O)(C(F)(F)F)C1 (stereo not drawn)	7	-2	5	-2	-19	-18
CC1=Nc2ccccc2/C1=C\c1nc(-c2ccccc2)oc1O	54*	-6	3	-2	-21	-27
COCCNC(=O)C1CCN(S(=O)(=O)c2ccccc2)CC1	2	5	-7	-1	-6	-1
